One block for each molecule: values may come before it.
Tests used:
[1] = tested on: Human immunodeficiency virus 1; assay: Effective dose against inhibition of HIV-1 protease in CEM cells; format: functional; conditions: Human immunodeficiency virus 1, CCRF-CEM; read-out: ED50 (the source's name)
Outline: (§1)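 HIV-1-induced killing of CEM-SS cells; cell viability read by MTT tetrazolium metabolism. ED50 = concentration giving 50% inhibition of HIV-1-induced cell death. Run at Southern Research Institute.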

[2] = target: T1, Human immunodeficiency virus type 1 protease (Human immunodeficiency virus 1, UniProt Q72874); assay: Binding affinity against HIV-1 protease
[3] = target: T1, Human immunodeficiency virus type 1 protease; assay: Compound was tested for binding affinity against HIV protease
[4] = tested on: CCRF-CEM; assay: Antiviral activity againsy HIV-1 in CEM cells; format: functional; conditions: Homo sapiens, read-out: ED50 (the source's name); outline: as §1
[5] = Toxic concentration at which 50% of CEM-SS cells were viable (uninfected with virus) as determined by metabolism of MTT in(uM).; format: toxicity, cell-based; conditions: human, read-out: TC50 (the source's name)
Outline: (§2)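 Uninfected CEM-SS cells; viability read by MTT metabolism. TC50 = concentration giving 50% reduction in number of viable cells; reported in μM.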

[6] = Pharmacokinetic parameter Cmax determined after oral administration of 15 mg/kg to dog; conditions: in vivo
[7] = Pharmacokinetic parameter half life determined after intravenous administration of 50 mg/kg to rat; format: ADME, organism-based; parameters: dose 50 mg/kg, route intravenous; conditions: in vivo
[8] = Pharmacokinetic parameter half life determined after oral administration of 15 mg/kg to dog; format: ADME, organism-based, Canis lupus familiaris; parameters: dose 15 mg/kg, route oral; conditions: in vivo
[9] = Pharmacokinetic parameter Cmax determined after oral administration of 50 mg/kg to rat; format: ADME, organism-based; parameters: dose 50 mg/kg, route oral; conditions: in vivo
[10] = Fraction of compound bio available orally in rat at dosage 50(mg/kg) by po administration; format: ADME, organism-based; conditions: in vivo
[11] = Maximal concentration in monkey plasma after 25 mg/kg oral dose; format: ADME, organism-based; parameters: dose 25 mg/kg, route oral; conditions: simiiformes
[12] = Pharmacokinetic parameter Cmax determined after intravenous administration of 50 mg/kg to rat; format: ADME, organism-based; parameters: dose 50 mg/kg, route intravenous; conditions: in vivo
[13] = Pharmacokinetic parameter half life determined after intravenous administration of 60 mg/kg to rat; format: ADME, organism-based; parameters: dose 60 mg/kg, route intravenous; conditions: in vivo
[14] = Pharmacokinetic parameter Cmax determined after intravenous administration of 60 mg/kg to rat; format: ADME, organism-based; parameters: dose 60 mg/kg, route intravenous; conditions: in vivo
[15] = tested on: Rattus norvegicus; assay: Fraction of compound bio available orally in rat at dosage 50(mg/kg) by po administration.; conditions: in vivo
[16] = Oral bioavailability in rat (dose 50 mg/kg); format: ADME, organism-based; conditions: in vivo
[17] = Fraction of compound bio available orally in dog at dosage 30(mg/kg) by po administration.; format: ADME, organism-based, Canis lupus familiaris; conditions: in vivo
[18] = Fraction of compound bio available orally in dog at dosage 15(mg/kg) by po administration.; format: ADME, organism-based, Canis lupus familiaris; conditions: in vivo
[19] = Pharmacokinetic parameter Cmax determined after oral administration of 30 mg/kg to dog; conditions: in vivo
[20] = Pharmacokinetic parameter Cmax determined after peroral administration of 50 mg/kg to rat; format: ADME, organism-based; parameters: dose 50 mg/kg, route oral; conditions: in vivo, po
[21] = Pharmacokinetic parameter half life determined after peroral administration of 25 mg/kg to monkey; format: ADME, organism-based; parameters: dose 25 mg/kg, route oral; conditions: simiiformes, in vivo, po
[22] = Pharmacokinetic parameter Cmax determined after intravenous administration of 25 mg/kg to monkey; format: ADME, organism-based; parameters: dose 25 mg/kg, route intravenous; conditions: simiiformes, in vivo
[23] = Pharmacokinetic parameter Cmax determined after peroral administration of 25 mg/kg to monkey; format: ADME, organism-based; parameters: dose 25 mg/kg, route oral; conditions: simiiformes, in vivo, po
[24] = Fraction of compound bio available orally in monkey at dosage 25(mg/kg) by po administration.; conditions: primates, in vivo
[25] = Pharmacokinetic parameter half life determined after peroral administration of 30 mg/kg abd antacid (CaCO3 dosed orally 10 min prior to and 60 min postdosing) to dog; conditions: in vivo, po
[26] = Pharmacokinetic parameter half life determined after intravenous administration of 25 mg/kg to monkey; format: ADME, organism-based; parameters: dose 25 mg/kg, route intravenous; conditions: simiiformes, in vivo
[27] = Pharmacokinetic parameter Cmax determined after oral administration of 30 mg/kg abd antacid (CaCO3 dosed orally 10 min prior to and 60 min postdosing) to dog; conditions: in vivo
[28] = Pharmacokinetic parameter half life determined after intravenous administration of 15 mg/kg to dog; format: ADME, organism-based, Canis lupus familiaris; parameters: dose 15 mg/kg, route intravenous; conditions: in vivo
[29] = Toxic concentration at which 50% of CEM-SS cells were viable (uninfected with virus) as determined by metabolism of MTT; format: toxicity, cell-based; conditions: human, read-out: TC50 (the source's name); outline: as §2

SMILES: CCC1(N(CCO)C(=O)c2ccccc2CCC(O)Cc2ccc(C)cc2C(=O)N(CCO)C(C)(C)C2CCOCC2)CCCC1 (stereo not drawn)
EC50 [1]: 1110 nM
Ki [2]: 35 nM

SMILES: CCN(C(=O)c1ccccc1CC(O)CCc1ccccc1C(=O)N(CCO)C1(CC)CCCC1)C(C)(C)c1ccccc1 (stereo not drawn)
EC50 [1]: 1700 nM
Ki [2]: 51 nM

SMILES: CCC1(N(CCO)C(=O)c2ccccc2CCC(O)Cc2ccc(C)cc2C(=O)N(CC2COC(C)(C)OC2)C(C)(C)c2ccccc2)CCCC1 (stereo not drawn)
Ki [3]: 4 nM
EC50 [4]: 590 nM

SMILES: CC(C)(C)NC(=O)c1ccccc1CCC(O)Cc1ccccc1C(=O)NC(C)(C)C (stereo not drawn)
Ki [2]: 20000 nM

EC50 [1]: 36000 nM
SMILES: CC(C)(C)N(CCO)C(=O)c1ccccc1CCC(O)Cc1ccccc1C(=O)N(CCO)C(C)(C)C (stereo not drawn)
CC50 [5]: > 150 µM

SMILES: Cc1ccc(CC(O)CCc2ccccc2C(=O)N(CCO)C(C)(C)c2ccccc2)c(C(=O)N(CCO)C(C)(C)c2ccccc2)c1 (stereo not drawn)
Cmax [6]: 390 ng/mL
half-life [7]: 30 min
half-life [8]: 124 min
Cmax [9]: 1200 ng/mL
EC50 [1]: 810 nM
bioavailability [10]: 34%
Cmax [11]: 860 ng/mL
Cmax [12]: 88.9 µg/mL
Ki [2]: 18 nM

SMILES: CCC1(N(CCO)C(=O)c2ccccc2CCC(O)Cc2ccc(C)cc2C(=O)N(CCO)C2(c3ccccc3)CCCC2)CCCC1 (stereo not drawn)
EC50 [1]: 790 nM
Ki [2]: 0.4 nM

EC50 [1]: 3400 nM
Ki [2]: 90 nM
SMILES: CC(C)(C)N(CCO)C(=O)c1ccccc1CCC(O)Cc1ccccc1C(=O)N(CCO)C(C)(C)c1ccccc1 (stereo not drawn)
CC50 [5]: > 150 µM

SMILES: CCC1(N(CCO)C(=O)c2ccccc2CCC(O)Cc2ccc(C)cc2C(=O)N(CCO)C(C)(C)c2ccc(OCc3cccnc3)cc2)CCCC1 (stereo not drawn)
half-life [13]: 60 min
Cmax [9]: 860 ng/mL
Cmax [14]: 87.2 µg/mL
EC50 [1]: 650 nM
bioavailability [15]: 5%
Ki [2]: 2 nM

SMILES: CCC1(N(CCO)C(=O)c2ccccc2CCC(O)Cc2ccc(C)cc2C(=O)N(CCO)C(C)(C)c2ccccc2)CCCC1 (stereo not drawn)
bioavailability [16]: 39%
half-life [7]: 78 min
bioavailability [17]: 33%
bioavailability [18]: 3%
CC50 [5]: 103 µM
EC50 [1]: 780 nM
Cmax [19]: 690 ng/mL
Cmax [20]: 2780 ng/mL
half-life [21]: 64.2 min
Cmax [22]: 18300 ng/mL
Cmax [23]: 1910 ng/mL
Cmax [12]: 88.4 µg/mL
Ki [2]: 8 nM
bioavailability [24]: 32%
half-life [25]: 31.2 min
half-life [26]: 64.8 min
Cmax [27]: 3260 ng/mL
half-life [28]: 14.4 min

SMILES: Cc1ccc(CC(O)CCc2ccccc2C(=O)N(CCO)C(C)(C)C)c(C(=O)N(CCO)C(C)(C)c2ccccc2)c1 (stereo not drawn)
EC50 [1]: 4200 nM
Ki [2]: 63 nM

EC50 [1]: 20 nM
SMILES: CC(C)(C)NC(=O)c1ccccc1C[C@@H](O)[C@H](Cc1ccccc1)NC(=O)[C@H](CC(N)=O)NC(=O)c1cnc2ccccc2c1
CC50 [29]: 122 µM

SMILES: CC(C)(C)N(CCO)C(=O)c1ccccc1CCC(O)Cc1ccccc1C(=O)N(CCO)C(C)(C)c1ccc2ccccc2c1 (stereo not drawn)
EC50 [1]: 7200 nM
Ki [2]: 145 nM
